HKDC1 inh: HKDC1 hexokinase inhibitors, primary screen, biochemical, fluorescence, uHTS | Q2TB90 | recombinant HKDC1, G6PDH/diaphorase resazurin coupled fluorescence | inhibition, % at 20 µM | hit rate 0.16% among 340,000 | AID 493160, 2011;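 active = inhibition above about 35% when tested at 20 µM, limit read from the data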;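 also: plate controls were DMSO wells with enzyme for no effect and DMSO wells lacking enzyme for full effect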
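test system = in-house recombinant HK5 (HKDC1) enzyme | amount = HKDC1 at 5 µg/mL | control set = DMSO-enzyme wells negative, buffer-substituted wells positive | compound = one dose of 20 µM, 1% DMSO | schedule = reaction time 90 min, room temperature, protected from light | technique = resorufin fluorescence at 613 nm | reagent = glucose with 1 mM ATP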
PHOSPHO1 inh: PubChem AID 1565. Phosphoethanolamine/phosphocholine phosphatase (Homo sapiens), Q8TCT1. recombinant PHOSPHO1, absorbance phosphatase assay. inhibition, % at 13.3 µM. hit rate 1.1% among 290,000; in the data active = inhibition above about 60%
Target sequence (Q8TCT1 whole entry, looked up): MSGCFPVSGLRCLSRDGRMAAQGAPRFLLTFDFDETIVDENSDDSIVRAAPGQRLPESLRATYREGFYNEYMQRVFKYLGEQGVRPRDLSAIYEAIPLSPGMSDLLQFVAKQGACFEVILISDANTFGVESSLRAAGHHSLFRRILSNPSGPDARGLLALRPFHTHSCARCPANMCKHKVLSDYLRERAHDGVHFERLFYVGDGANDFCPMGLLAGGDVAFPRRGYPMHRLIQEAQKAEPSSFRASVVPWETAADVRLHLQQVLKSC
EP2 antag: human EP2 receptor antagonists, primary screen, TR-FRET cAMP, C6 glioma cells; C6 glioma cells expressing human EP2; cells stimulated with saturating PGE2; inhibition, % at 25 µM; hit rate 0.52% among 260,000;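 active = percent inhibition above 40 after rounding to a whole number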;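 also: rat C6 glioma host cells with rolipram phosphodiesterase inhibitor present; the protocol text gives 20 µM as final concentration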
Target sequence (P43116 whole entry, looked up): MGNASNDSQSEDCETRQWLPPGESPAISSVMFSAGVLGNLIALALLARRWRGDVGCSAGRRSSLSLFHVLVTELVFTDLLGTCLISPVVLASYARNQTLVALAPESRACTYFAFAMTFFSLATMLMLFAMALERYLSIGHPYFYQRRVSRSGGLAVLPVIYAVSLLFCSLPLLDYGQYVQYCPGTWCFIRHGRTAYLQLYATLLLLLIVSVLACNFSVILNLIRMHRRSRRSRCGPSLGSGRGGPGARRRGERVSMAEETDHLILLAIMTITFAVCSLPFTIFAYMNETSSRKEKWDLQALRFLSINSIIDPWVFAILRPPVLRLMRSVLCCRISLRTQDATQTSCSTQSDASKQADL
PfG6PD inh: PfG6PD enzyme inhibitors, primary screen, biochemical, fluorescence intensity, uHTS; inhibition, % at 20 µM; PfGluPho enzyme, NADPH resazurin-diaphorase fluorescence; glucose-6-phosphate dehydrogenase-6-phosphogluconolactonase (Plasmodium falciparum 3D7); hit rate 0.78% among 350,000;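 active = inhibition reaching at least a set limit at 20 µM in the primary screen, cut at about 59% in these data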;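 also: 0% = DMSO wells with substrate and 100% = DMSO wells lacking glucose-6-phosphate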
TbHK1 inh: Trypanosoma brucei hexokinase 1 inhibitors, primary screen, biochemical, G6PDH-coupled NADH absorbance, MLSCN library | inhibition, % at 10 µM | hexokinase 1 [Trypanosoma brucei] | hit rate 0.11% among 220,000 | AID 1430, 2008 | recombinant TbHK1, G6PDH-coupled NADH A340;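 active = inhibition of 50% or more in the single-dose primary screen; inactive = inhibition below 50%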
EP2 mod: EP2 receptor modulators, cAMP readout, primary screen, cell-based, HTRF cAMP, PGE2 stimulation; hit rate 0.83% among 260,000; induction, % at 25 µM; EP2-expressing cells, cAMP HTRF FRET, PGE2 co-stimulation;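 active = compounds whose cAMP rise, as percent of the full-agonist control response, exceeds 60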;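 also: rat C6 glioma line stably carrying human EP2 under a CMV promoter; the protocol text gives 20 µM as final concentration; 100% = response of wells given 1 µM PGE2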
* hit, by the source's call; x = no result shown; ! = not active in a repeat. A selection: hits, their analogues and other compounds. The true share with any hit is near 2.5%.

SMILES | HKDC1 inh | PHOSPHO1 inh | EP2 antag | PfG6PD inh | TbHK1 inh | EP2 mod
COc1cc(N2C(=O)C=CC2=O)c(OC)cc1Cl | -6 | 39 | 31 | 72* | -12 | -44
CCOc1ccc(/C(O)=C2\C(=O)C(=O)N(c3cc(C)on3)C2c2ccccc2OC)cc1 (stereo not drawn) | -2 | 22 | 40* | -20 | -18 | 32
S=c1[nH]nc(-c2ccn[nH]2)n1-c1ccccc1Cl | 1 | -152 | 8 | 27 | 7 | -14
Cc1ccc(-c2ccc(/C=N/N3C(=O)C4C5C=CC(C6CC56)C4C3=O)o2)c([N+](=O)[O-])c1 (stereo not drawn) | 11 | 69* | 13 | 23 | -8 | -26
CC1(C)Cc2c(C#N)c(NCC3CCCO3)nc(-c3ccco3)c2CO1 (stereo not drawn) | -3 | -14 | 10 | 20 | -1 | 45
CC(Nc1cc(N2CCNCC2)ccc1[N+](=O)[O-])c1ccccc1 (stereo not drawn) | -3 | 2 | 3 | 11 | -8 | -45
COc1ccc(OCCCC(=O)Nc2sc3c(c2C(N)=O)CCCC3)cc1 | x | x | 9 | x | x | -114
Cc1cccc(C)c1N(CC(=O)N1CCN(C)CC1)S(C)(=O)=O | -8 | -40 | 14 | -1 | 0 | 64*
CC1=C([N+](=O)[O-])C(c2ccccc2Cl)NC(=O)N1C (stereo not drawn) | -4 | 60* | x | 10 | x | x
Cc1cc(=O)[nH]c2ccc(S(=O)(=O)NCc3ccccc3)cc12 | -3 | 63* | x | 7 | x | x
CC1=NCC(=O)Nc2cc3c(cc21)OCCO3 | x | x | 11 | x | x | 4
O=S(=O)(NC1CCCC1)c1ccc(S(=O)(=O)N(Cc2cccs2)Cc2cccs2)cc1 | x | x | 15 | x | x | 23
COc1cccc(-c2[nH]ncc2CNC2(c3ccccc3OC)CCCC2)c1 | x | x | 6 | x | x | -100
CSc1nncc(/C(C)=N\Nc2ccccc2C)n1 | -2 | 95* | 3 | 0 | -6 | 12
CO[C@@H]1/C=C\O[C@]2(C)Oc3c(C)c(O)c4c(O)c(c(CN(C)C)c(O)c4c3C2=O)NC(=O)C(C)=C/C=C\[C@@H](C)[C@@H](O)[C@H](C)[C@@H](O)[C@H](C)[C@H](OC(C)=O)[C@@H]1C | x | x | 52* | x | x | 12
COc1ccc(CNc2n[nH]c3nc(C)cc(C)c23)cc1 | x | x | 12 | x | x | -86
NC(=O)CSc1ncc(-c2ccc([N+](=O)[O-])cc2)[nH]1 | 1 | -29 | 5 | 12 | -30 | -25
O=c1[nH][nH]c(=S)n1-c1ccccc1C(F)(F)F | x | 90* | 5 | x | -6 | 17
COc1ccc(N=c2ssnc2Cl)cc1 | -55 | 77* | 76* | 83* | 16 | -72
COc1ccc(C(=O)Nc2cccc(-c3nc4cc(C)cc(C)c4o3)c2C)cc1OC | x | x | 12 | x | x | -4
Cc1cc(OCc2ccccc2)ccc1/C(O)=C1/C(=O)C(=O)N(Cc2cccnc2)C1c1ccncc1 (stereo not drawn) | -2 | 37 | 18 | -41 | -44 | 64*
CC[C@@]1(O)C(=O)OCc2c1cc1n(c2=O)Cc2cc3c(CN(C)C)c(O)ccc3nc2-1 | 8 | x | 58*! | 30 | x | 22
CCC(=O)Nc1sc(C(=O)Nc2ccc(Cl)cc2)c(C)c1C(=O)OC | x | x | 6 | x | x | -10
COc1ccc(-c2n[nH]c(=S)n2C2CCCCC2)cc1 | -7 | 100* | -1 | 42 | -1 | 4
CCN(CC)CCn1c(=S)[nH]c2ccccc2c1=O | -10 | 36 | 4 | 11 | 4 | 0
SMILES | HKDC1 inh | PHOSPHO1 inh | EP2 antag | PfG6PD inh | TbHK1 inh | EP2 mod
O=C(NCc1ccco1)c1cnc2ccccn2c1=O | -6 | 8 | 10 | 3 | -31 | 5
Clc1ccccc1Nc1ncnc2c1nnn2Cc1ccccc1 | -3 | -6 | 10 | 3 | 3 | 40
O=C(CSc1ncccn1)Nc1ccc2[nH]c(=O)[nH]c2c1 | 1 | x | x | 25 | x | x
COc1cc2cc3c(N)c(C(=O)NCc4ccco4)sc3nc2cc1OC | 9 | 72* | 21 | 37 | -32 | -40
CC(C)(C)c1nnc2sc(SC/C(O)=C(\C#N)c3nc4ccccc4[nH]3)nn2c1=O | -5 | 71* | 15 | -15 | -11 | 6
O=C(CCCc1c[nH]c2ccccc12)NC1CCCCCC1 | x | x | 8 | x | x | -134
Cc1nnc(NC(=O)c2c(-c3ccccc3Cl)noc2C)s1 | -7 | 60* | 7 | -4 | -3 | -6
CCC(c1nnnn1CCOC)N(Cc1cccs1)Cc1cc2ccc(C)c(C)c2[nH]c1=O (stereo not drawn) | x | x | 9 | x | x | 35
Cc1cc(C)n2nc3nc4c(cc3c2n1)CCCC4 | 18 | 98* | 3 | -1 | -24 | 22
C=CCc1cccc2cc(C(=O)Nc3ccc(S(=O)(=O)Nc4nnc(CC)s4)cc3)c(=O)oc12 | 11 | 85* | 5 | -16 | 18 | -7
Nc1nc(-c2ccco2)c(-c2ccco2)s1 | 9 | 88* | 16 | 41 | -21 | -11
Cc1cc(C)c(S(=O)(=O)Nc2cccnc2)cc1C | x | x | 8 | x | x | -10
Cn1nc(-c2ccccc2)c(-c2nc(-c3cccc(Cl)c3)no2)c1Cl | -4 | 15 | 14 | -16 | 14 | 38
N#CC1=C(SCc2ccccc2)NC2=C(C(=O)CCC2)C1c1ccc2c(c1)OCO2 (stereo not drawn) | 6 | 93* | 12 | 15 | -24 | 6
NS(=O)(=O)c1cc2c(cc1Cl)N[C@H](Cc1ccccc1)NS2(=O)=O | x | x | 53* | x | x | 15
COCCCn1c(SCC(=O)Nc2cc(C)ccc2C)nnc1-c1ccoc1C | x | x | 10 | x | x | 12
CCc1nnc(NS(=O)(=O)c2ccc(NC(=S)NC(=O)c3ccc(Br)cc3)cc2)s1 | -5 | -33 | 59* | -18 | 0 | -79
Cc1cc2c(cc1C)C(O)CC1(CCN(C(=O)C3CCCC3)CC1)O2 (stereo not drawn) | x | x | 7 | x | x | -46
N#Cc1cn(CCOc2ccccc2F)c2ccccc12 | 1 | -10 | 8 | 50 | -1 | 3
Cn1nc(C(F)(F)F)c(/C=N/OC(=O)c2ccccc2)c1Cl | 3 | 48 | 0 | 9 | 1 | 12
CC(C)(C)c1ccc(CN2CCN([C@H](c3ccccc3)c3ccc(Cl)cc3)CC2)cc1 | x | x | 45* | x | x | 15
C=CCn1c(=O)/c(=C2/SC(C)=C(C)N2CC)s/c1=C1/C(=O)N(CC)C(=S)N1c1ccccc1 | -3 | 100* | x | 11 | 3 | -3
C#CCOCCOCCOCCNc1nc(N2CCN(C(=O)CCCCCCCCCCNC(=O)Cn3cc(C[C@@H](C)O)nn3)CC2)nc(N2CCN(C(=O)CCCCCCCCCCNC(=O)[C@H](CCCCN)n3cc(C[C@@H](C)CC)nn3)CC2)n1 | -9 | x | x | 58 | x | x

Screening data deposited in PubChem BioAssay by several laboratories.
